Measurements published in ChEMBL document CHEMBL4602693, “Structural Effect on Adjuvanticity of Saponins” (J Med Chem, 2020).
Activity calls are given as the source filed them. The rule behind the calls is not given here.

What was measured:
Type in all cases: functional, organism-based
Mus musculus [1] = experiment: Immunostimulatory activity in rHagB-immunized BALB/c mouse assessed as potentiation of rHagB specific Th2 immune response by measuring increase in serum anti-rHagB IgG1 level at 100 ug, sc administered at 14 days interval for 3 times and measured at 2 to 4 week post rHagB immunization by ELISA
Procedure, shortened: (§1)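 Female BALB/c mice, 8-10 weeks old, six per group. Given His-tag-purified recombinant HagB (35 μg) s.c. alone or with 100 μg saponin adjuvant on days 0, 14 and 28. Serum was collected before each dose and 2 weeks post-final. Anti-rHagB IgG, IgG1 or IgG2a was measured by ELISA on rHagB-coated (1 μg/ml) plates with duplicate serial dilutions.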

Mus musculus [2] = experiment: Immunostimulatory activity in rHagB-immunized BALB/c mouse assessed as potentiation of rHagB specific Th1 immune response by measuring increase in serum anti-rHagB IgG2a level at 100 ug, sc administered at 14 days interval for 3 times and measured at 2 to 6 week post rHagB immunization by ELISA; procedure, shortened: as §1
Mus musculus [3] = experiment: Immunostimulatory activity in rHagB-immunized BALB/c mouse assessed as potentiation of rHagB specific Th2 immune response by measuring increase in serum anti-rHagB IgG1 level at 100 ug, sc administered at 14 days interval for 3 times and measured at 6 week post rHagB immunization by ELISA; procedure, shortened: as §1
Mus musculus [4] = experiment: Immunostimulatory activity in rHagB-immunized BALB/c mouse assessed as potentiation of rHagB specific antibody response by measuring increase in serum anti-rHagB IgG level at 100 ug, sc administered at 14 days interval for 3 times and measured at 2 to 4 week post rHagB immunization by ELISA; procedure, shortened: as §1
Mus musculus [5] = experiment: Immunostimulatory activity in ovalbumin-immunized BALB/c mouse assessed as potentiation of OVA specific Th1 immune response by measuring increase in serum anti-OVA IgG2a level at 100 ug, sc administered at 14 days interval for 3 times and measured at 4 to 6 week post OVA immunization by ELISA
Procedure, shortened: (§2)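 Female BALB/c mice, 8-10 weeks old, six per group. Given OVA (20 μg) s.c. alone or with 100 μg saponin adjuvant on days 0, 14 and 28. Tail-vein blood was taken before each dose and 2 weeks after the last. Serum anti-OVA IgG, IgG1 or IgG2a was measured by ELISA on OVA-coated (0.1 μg/ml) plates with serial two-fold dilutions in duplicate.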

Mus musculus [6] = experiment: Immunostimulatory activity in ovalbumin-immunized BALB/c mouse assessed as potentiation of OVA specific antibody response by measuring increase in serum anti-OVA IgG level at 100 ug, sc administered at 14 days interval for 3 times and measured at 4 to 6 week post OVA immunization by ELISA; procedure, shortened: as §2
Mus musculus [7] = experiment: Immunostimulatory activity in rHagB-immunized BALB/c mouse assessed as potentiation of rHagB specific antibody response by measuring increase in serum anti-rHagB IgG level at 100 ug, sc administered at 14 days interval for 3 times and measured at 6 week post rHagB immunization by ELISA; procedure, shortened: as §1
Mus musculus [8] = experiment: Immunostimulatory activity in ovalbumin-immunized BALB/c mouse assessed as potentiation of OVA specific Th2 immune response by measuring increase in serum anti-OVA IgG1 level at 100 ug, sc administered at 14 days interval for 3 times and measured at 4 to 6 week post OVA immunization by ELISA; procedure, shortened: as §2
Mus musculus [9] = experiment: Immunostimulatory activity in ovalbumin-immunized BALB/c mouse assessed as potentiation of OVA specific Th2 immune response by measuring increase in serum anti-OVA IgG1 level at 100 ug, sc administered at 14 days interval for 3 times and measured at 4 week post OVA immunization by ELISA; procedure, shortened: as §2
Mus musculus [10] = experiment: Immunostimulatory activity in ovalbumin-immunized BALB/c mouse assessed as potentiation of OVA specific Th2 immune response by measuring increase in serum anti-OVA IgG1 level at 100 ug, sc administered at 14 days interval for 3 times and measured at 6 week post OVA immunization by ELISA; procedure, shortened: as §2

Row | SMILES | Activity (Mus musculus [1]) | Activity (Mus musculus [2]) | Activity (Mus musculus [3]) | Activity (Mus musculus [4]) | Activity (Mus musculus [5]) | Activity (Mus musculus [6]) | Activity (Mus musculus [7]) | Activity (Mus musculus [8]) | Activity (Mus musculus [9]) | Activity (Mus musculus [10])
1 | C[C@@H]1O[C@H](O[C@H]2[C@H](OC(=O)[C@]34CCC(C)(C)C[C@H]3C3=CC[C@@H]5[C@@]6(C)CC[C@H](O[C@@H]7O[C@H](C(=O)NCCCCCCCCCCC(=O)O)[C@@H](O)[C@H](O[C@@H]8OC[C@@H](O)[C@H](O)[C@H]8O)[C@H]7O[C@@H]7O[C@H](CO)[C@H](O)[C@H](O)[C@H]7O)[C@@](C)(C=O)[C@@H]6CC[C@@]5(C)[C@]3(C)C[C@H]4O)O[C@H](C)[C@H](O)[C@@H]2O)[C@H](O)[C@H](O[C@@H]2O[C@H](CO)[C@@H](O)[C@H](O)[C@H]2O)[C@H]1O[C@H]1OC[C@H](O)[C@@H](O[C@H]2OC[C@H](O)[C@@H](O)[C@@H]2O)[C@@H]1O | Active | Active | Active | Active |  |  |  |  |  | 
2 | CCCCCCCCCCCCNC(=O)[C@H]1O[C@@H](O[C@H]2CC[C@]3(C)[C@H]4CC=C5[C@@H]6CC(C)(C)CC[C@]6(C(=O)O[C@@H]6O[C@H](C)[C@H](O)[C@H](O)[C@H]6O[C@@H]6O[C@@H](C)[C@H](O[C@@H]7OC[C@@H](O)[C@H](O[C@@H]8OC[C@](O)(CO)[C@H]8O)[C@H]7O)[C@@H](O)[C@H]6O)[C@H](O)C[C@@]5(C)[C@]4(C)CC[C@H]3[C@]2(C)C=O)[C@H](O[C@@H]2O[C@H](CO)[C@H](O)[C@H](O)[C@H]2O)[C@@H](O[C@@H]2OC[C@@H](O)[C@H](O)[C@H]2O)[C@@H]1O | Active | Active |  | Active | Active | Active | Active | Active |  | 
3 | CCCCCCCCCCCCNC(=O)[C@H]1O[C@@H](O[C@H]2CC[C@]3(C)[C@H]4CC=C5[C@@H]6CC(C)(C)CC[C@]6(C(=O)O[C@@H]6O[C@H](C)[C@H](O)[C@H](O)[C@H]6O[C@H]6O[C@@H](C)[C@H](O[C@H]7OC[C@H](O)[C@@H](O)[C@@H]7O)[C@@H](O[C@@H]7O[C@H](CO)[C@@H](O)[C@H](O[C@@H]8OC[C@@H](O)[C@H](O)[C@H]8O)[C@H]7O)[C@H]6O)CC[C@@]5(C)[C@]4(C)CC[C@H]3[C@]2(C)C=O)[C@H](O[C@@H]2O[C@H](CO)[C@H](O)[C@H](O)[C@H]2O)[C@@H](O[C@@H]2O[C@@H](C)[C@H](O)[C@@H](O)[C@H]2O)[C@@H]1O |  |  |  |  | Active | Active |  | Active |  | 
4 | C[C@@H]1O[C@H](O[C@H]2[C@H](OC(=O)[C@]34CCC(C)(C)C[C@H]3C3=CC[C@@H]5[C@@]6(C)CC[C@H](O[C@@H]7O[C@H](C(=O)NCCCCCCCCCCC(=O)OCc8ccccc8)[C@@H](O)[C@H](O[C@@H]8OC[C@@H](O)[C@H](O)[C@H]8O)[C@H]7O[C@@H]7O[C@H](CO)[C@H](O)[C@H](O)[C@H]7O)[C@@](C)(C=O)[C@@H]6CC[C@@]5(C)[C@]3(C)C[C@H]4O)O[C@H](C)[C@H](O)[C@@H]2O)[C@H](O)[C@H](O[C@@H]2O[C@H](CO)[C@@H](O)[C@H](O)[C@H]2O)[C@H]1O[C@H]1OC[C@H](O)[C@@H](O[C@H]2OC[C@H](O)[C@@H](O)[C@@H]2O)[C@@H]1O | Active | Active | Active | Active |  |  |  |  |  | 
5 | C[C@@H]1O[C@@H](O[C@H]2[C@H](O)[C@@H](C(=O)NCCCCCCCCCCC(=O)O)O[C@@H](O[C@H]3CC[C@]4(C)[C@H]5CC=C6[C@@H]7CC(C)(C)CC[C@]7(C(=O)O[C@@H]7O[C@H](C)[C@H](O)[C@H](O)[C@H]7O[C@H]7O[C@@H](C)[C@H](O[C@H]8OC[C@H](O)[C@@H](O)[C@@H]8O)[C@@H](O[C@@H]8O[C@H](CO)[C@@H](O)[C@H](O[C@@H]9OC[C@@H](O)[C@H](O)[C@H]9O)[C@H]8O)[C@H]7O)CC[C@@]6(C)[C@]5(C)CC[C@H]4[C@]3(C)C=O)[C@@H]2O[C@@H]2O[C@H](CO)[C@H](O)[C@H](O)[C@H]2O)[C@H](O)[C@H](O)[C@H]1O |  |  |  |  | Active | Active |  | Active |  | 
6 | C[C@@H]1O[C@@H](O[C@H]2[C@H](O)[C@@H](C(=O)NCCCCCCCCCCC(=O)OCc3ccccc3)O[C@@H](O[C@H]3CC[C@]4(C)[C@H]5CC=C6[C@@H]7CC(C)(C)CC[C@]7(C(=O)O[C@@H]7O[C@H](C)[C@H](O)[C@H](O)[C@H]7O[C@H]7O[C@@H](C)[C@H](O[C@H]8OC[C@H](O)[C@@H](O)[C@@H]8O)[C@@H](O[C@@H]8O[C@H](CO)[C@@H](O)[C@H](O[C@@H]9OC[C@@H](O)[C@H](O)[C@H]9O)[C@H]8O)[C@H]7O)CC[C@@]6(C)[C@]5(C)CC[C@H]4[C@]3(C)C=O)[C@@H]2O[C@@H]2O[C@H](CO)[C@H](O)[C@H](O)[C@H]2O)[C@H](O)[C@H](O)[C@H]1O |  |  |  |  | Active | Active |  | Active |  | 
7 | C[C@@H]1O[C@@H](O[C@H]2[C@H](O)[C@@H](C(=O)NCCCCCCCCCCC(=O)O)O[C@@H](O[C@H]3CC[C@]4(C)[C@H]5CC=C6[C@@H]7CC(C)(C)CC[C@]7(C(=O)O[C@@H]7O[C@H](C)[C@H](O)[C@H](O)[C@H]7O[C@H]7O[C@@H](C)[C@H](O[C@H]8OC[C@H](O)[C@@H](O)[C@@H]8O)[C@@H](O[C@@H]8O[C@H](CO)[C@@H](O)[C@H](O[C@@H]9OC[C@@H](O)[C@H](O)[C@H]9O)[C@H]8O)[C@H]7O)[C@H](O)C[C@@]6(C)[C@]5(C)CC[C@H]4[C@]3(C)C=O)[C@@H]2O[C@@H]2O[C@H](CO)[C@H](O)[C@H](O)[C@H]2O)[C@H](O)[C@H](O)[C@H]1O | Active | Active |  | Active |  | Active |  |  | Active | inactive
8 | C[C@@H]1O[C@@H](O[C@H]2[C@H](O)[C@@H](C(=O)NCCCCCCCCCCC(=O)OCc3ccccc3)O[C@@H](O[C@H]3CC[C@]4(C)[C@H]5CC=C6[C@@H]7CC(C)(C)CC[C@]7(C(=O)O[C@@H]7O[C@H](C)[C@H](O)[C@H](O)[C@H]7O[C@H]7O[C@@H](C)[C@H](O[C@H]8OC[C@H](O)[C@@H](O)[C@@H]8O)[C@@H](O[C@@H]8O[C@H](CO)[C@@H](O)[C@H](O[C@@H]9OC[C@@H](O)[C@H](O)[C@H]9O)[C@H]8O)[C@H]7O)[C@H](O)C[C@@]6(C)[C@]5(C)CC[C@H]4[C@]3(C)C=O)[C@@H]2O[C@@H]2O[C@H](CO)[C@H](O)[C@H](O)[C@H]2O)[C@H](O)[C@H](O)[C@H]1O | Active | Active |  | Active | Active | Active |  | Active |  | 
